Tests used:
[1] = Growth inhibition of human HCT116 cells after 48 hrs by MTT assay; assay type: functional, cell-based; conditions: HCT-116, 48 h
Procedure, shortened: (§1)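 In vitro cytotoxicity screen on human cell lines. Value reported as IC50, the concentration causing 50% inhibition of the cells.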

[2] = Growth inhibition of human HuH7 cells after 48 hrs by MTT assay; assay type: functional, cell-based; conditions: Huh-7, 48 h; procedure, shortened: as §1
[3] = Growth inhibition of human SW620 cells after 48 hrs by MTT assay; assay type: functional, cell-based; conditions: SW-620, 48 h; procedure, shortened: as §1
[4] = Growth inhibition of human HFL1 cells after 48 hrs by MTT assay; assay type: cell-based; conditions: HFL1, 48 h; procedure, shortened: as §1

Structure (SMILES): COc1cc2ccc(=O)oc2cc1OC(=O)c1c(C)noc1-c1ccccc1
- IC50 [1]: 22.7 µM
- IC50 [2]: > 25 µM
- IC50 [3]: 23.4 µM
- IC50 [4]: 69.3 µM

Structure (SMILES): COc1cc2cc(NC(=O)c3c(C)noc3-c3ccccc3F)c(=O)oc2cc1OCCN1CCOCC1
- IC50 [1]: 15.6 µM
- IC50 [2]: 14.7 µM
- IC50 [3]: 13.9 µM
- IC50 [4]: 68.5 µM

Structure (SMILES): COc1cc2ccc(=O)oc2cc1OC(=O)c1c(-c2ccc([N+](=O)[O-])cc2)n[nH]c1C
- IC50 [1]: > 25 µM
- IC50 [2]: > 25 µM
- IC50 [3]: > 25 µM

Structure (SMILES): COc1cc2ccc(=O)oc2cc1OC(=O)c1c(C)noc1-c1ccc([N+](=O)[O-])cc1
- IC50 [1]: 9.21 µM
- IC50 [2]: 8.76 µM
- IC50 [3]: 9.83 µM
- IC50 [4]: 90.9 µM

Structure (SMILES): COc1cc2ccc(=O)oc2cc1OC(=O)c1c(-c2ccccc2F)n[nH]c1C
- IC50 [1]: > 25 µM
- IC50 [2]: > 25 µM
- IC50 [3]: > 25 µM

Structure (SMILES): COc1cc2ccc(=O)oc2cc1OC(=O)c1c(-c2ccc(Cl)cc2)n[nH]c1C
- IC50 [1]: 13.8 µM
- IC50 [2]: 16.2 µM
- IC50 [3]: 17.1 µM
- IC50 [4]: 47 µM

Structure (SMILES): COc1cc2cc(NC(=O)c3c(C)noc3-c3ccccc3)c(=O)oc2cc1OCCN1CCOCC1
- IC50 [1]: 20.9 µM
- IC50 [2]: > 25 µM
- IC50 [3]: > 25 µM

Structure (SMILES): COc1cc2ccc(=O)oc2cc1OC(=O)c1c(C)noc1-c1ccccc1F
- IC50 [1]: > 25 µM
- IC50 [2]: > 25 µM
- IC50 [3]: > 25 µM

Structure (SMILES): COc1cc2cc(NC(=O)c3c(C)noc3-c3ccc(Cl)cc3)c(=O)oc2cc1OCCN1CCOCC1
- IC50 [1]: > 25 µM
- IC50 [2]: > 25 µM
- IC50 [3]: > 25 µM

Structure (SMILES): COc1cc2ccc(=O)oc2cc1OC(=O)c1c(-c2ccccc2)n[nH]c1C
- IC50 [1]: > 25 µM
- IC50 [2]: > 25 µM
- IC50 [3]: > 25 µM

Structure (SMILES): COc1cc2cc(NC(=O)c3c(C)noc3-c3ccc([N+](=O)[O-])cc3)c(=O)oc2cc1OCCN1CCOCC1
- IC50 [1]: 10.3 µM
- IC50 [2]: 12.1 µM
- IC50 [3]: 10.5 µM
- IC50 [4]: 74.2 µM

Structure (SMILES): COc1cc2ccc(=O)oc2cc1OC(=O)c1c(C)noc1-c1ccc(Cl)cc1
- IC50 [1]: 10.9 µM
- IC50 [2]: 12.4 µM
- IC50 [3]: 12.7 µM
- IC50 [4]: 42.2 µM

Structure (SMILES): COc1cc2ccc(=O)oc2cc1O [SCOPOLETIN]
- IC50 [1]: > 25 µM
- IC50 [2]: > 25 µM
- IC50 [3]: > 25 µM

Structure (SMILES): CCN(CC)CCNC(=O)c1c(C)[nH]c(/C=C2\C(=O)Nc3ccc(F)cc32)c1C [SUNITINIB]
- IC50 [1]: 5.62 µM
- IC50 [2]: 3.03 µM
- IC50 [3]: 6.25 µM
